Source: ChEMBL document CHEMBL4316609, “Chemical synthesis and functional characterization of a new class of ceramide analogues as anti-cancer agents” (Bioorg Med Chem, 2019)
The source made the active and inactive calls. No cut-off for these calls is given here.

Experiments:
Type in all cases: functional, cell-based
A-431 = assay: Cytotoxicity against human A431 cells measured after 48 hrs by MTT assay; details: A-431, 48 h
How it was run: (§1)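 Seeded at 7x10^3 cells/well and allowed 24 h to attach. Compounds added at final 0 to 200 μM and incubated 48 h. Viability read by MTT. IC50 taken as the concentration giving 50% growth inhibition; mean ± SD, N = 4.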

SW-620 [1] = assay: Cytotoxicity against human SW620 cells measured after 48 hrs by MTT assay; details: SW-620, 48 h; how it was run: as §1
HeLa = assay: Potentiation of TRAIL-induced cytotoxicity against human HeLa cells assessed as reduction in cell growth at cytotoxic IC50 measured after 48 hrs by MTT assay
How it was run: (§2)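 Viability read by MTT. Growth inhibition calculated as OD570 of untreated minus OD570 of treated cells; mean and SD.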

HepG2 [2] = assay: Potentiation of TRAIL-induced cytotoxicity against human HepG2 cells assessed as reduction in cell growth at cytotoxic IC50 measured after 48 hrs by MTT assay; how it was run: as §2
[3] = Cytotoxicity against human SA cells measured after 48 hrs by MTT assay; details: +SA cell; how it was run: as §1
LS-411N = assay: Potentiation of TRAIL-induced cytotoxicity against human LS411N cells assessed as reduction in cell growth at cytotoxic IC50 measured after 48 hrs by MTT assay; how it was run: as §2
MCF7 [4] = assay: Potentiation of TRAIL-induced cytotoxicity against human MCF7 cells assessed as reduction in cell growth at cytotoxic IC50 measured after 48 hrs by MTT assay; how it was run: as §2
SW-620 [5] = assay: Potentiation of TRAIL-induced cytotoxicity against human SW620 cells assessed as reduction in cell growth at cytotoxic IC50 measured after 48 hrs by MTT assay; how it was run: as §2
SiHa = assay: Cytotoxicity against human SiHa cells measured after 48 hrs by MTT assay; how it was run: as §1
MCF7 [6] = assay: Cytotoxicity against human MCF7 cells measured after 48 hrs by MTT assay; details: MCF7, 48 h; how it was run: as §1
HepG2 [7] = assay: Cytotoxicity against human HepG2 cells measured after 48 hrs by MTT assay; details: HepG2, 48 h; how it was run: as §1
SW-620 [8] = assay: Induction of apoptosis in human SW620 cells assessed as morphological changes by measuring appearance of shining cells at cytotoxic IC50 measured after 8 to 24 hrs by Hoechst 33342 staining based fluorescence microscopic analysis

Compound	IC50 (A-431) [µM]	IC50 (SW-620 [1]) [µM]	Activity (HeLa)	Activity (HepG2 [2])	IC50 [3] [µM]	Activity (LS-411N)	Activity (MCF7 [4])	Activity (SW-620 [5])	IC50 (SiHa) [µM]	IC50 (MCF7 [6]) [µM]	IC50 (HepG2 [7]) [µM]	Activity (SW-620 [8])
C/C=C/C=C/C(=O)N[C@H](C(=O)NCCCCCCCC)[C@@H](C)O	58.2	200	Active	Active	40.4	Active	Active	Active	–	–	–	–
CCCCCCCCCCCCCCCCCCNC(=O)[C@@H](NC(=O)c1nccc2ccccc12)[C@@H](C)O	44.1	–	Active	Active	49.1	Active	Active	Active	51.2	30.8	96.9	–
CCCCCCCCCCCCNC(=O)[C@@H](NC(=O)c1ccco1)[C@@H](C)O	92.4	87.5	Active	Active	93.5	Active	Active	Active	64.3	67.5	–	–
CCCCCCCCCCCCNC(=O)[C@@H](NC(=O)c1ccccc1)[C@@H](C)O	41.2	200	Active	Active	75.5	Active	Active	Active	63.9	36.6	–	–
CCCCCCCCCCCCNC(=O)[C@@H](NC(=O)c1nccc2ccccc12)[C@@H](C)O	62.8	65.8	Active	Active	51.9	Active	Active	Active	56.6	50.5	65.7	–
CCCCCCCCNC(=O)[C@@H](NC(=O)c1cc2ccccc2o1)[C@@H](C)O	52.7	200	Active	Active	40.8	Active	Active	Active	66.5	47.2	81.3	–
CCCCCCCCCCCCCCNC(=O)[C@@H](NC(=O)c1cc2ccccc2n1C)[C@@H](C)O	13.7	21.5	–	–	25.7	–	–	–	26.5	25.7	34.5	Active
CCCCCCCCNC(=O)[C@@H](NC(=O)c1cccs1)[C@@H](C)O	32.1	–	Active	Active	60.9	Active	Active	Active	91.9	72.5	–	–
